According to ChEMBL document CHEMBL4725355, “Design, Synthesis, and Preclinical Evaluation of 3-Methyl-6-(5-thiophenyl)-1,3-dihydro-imidazo[4,5-b]pyridin-2-ones as Selective GluN2B Negative Allosteric Modulators for the Treatment of Mood Disorders” (J Med Chem, 2020):

Columns and labels:
[1] = Negative allosteric modulation of human GluN1a/GluN2A receptor expressed in CHO cells assessed as inhibition of glutamate and glycine-induced calcium flux preincubated for 5 mins followed by glutamate and glycine addition and measured after 5 mins by calcium 5 dye based FLIPR assay; type: cell-based
Outline: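 Tet-On CHO T-Rex cells expressing hGluN1a with GluN2A, 2B, 2C or 2D, plated at 20,000 cells/well and induced 24 h before the assay in the presence of ketamine. Cells loaded 1 h at room temperature with Calcium 5 dye, pH 7.4 HEPES buffer. Compound added 5 min, then glutamate (~EC80) plus 10 µM glycine for 5 min; FLIPR fluorescence normalized to control wells. Three independent runs in duplicate (two for some).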

[2] = Drug level in Sprague-Dawley rat brain hippocampus at 0.03 mg/kg, iv after 30 min by LC-MS/MS analysis; type: ADME, organism-based; conditions: read-out: Drug uptake
Outline: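 Single i.v. dose of 0.03 mg/kg in 50% (w/v) PEG/water, pH 7.4; rats n=3 per group, killed at 5, 10, 30, 60 and 120 min. Cerebellum, cortex, striatum and hippocampus dissected, weighed and homogenized; drug quantified by LC-MS/MS and normalized to tissue weight. P<0.05 taken as significant versus cerebellum.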

[3] = Volume of distribution at steady state in Sprague-Dawley rat at 0.5 mg/kg, iv by LC-MS/MS analysis; type: ADME, organism-based; conditions: in vivo, read-out: Vdss
Outline: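 Rat PK at 0.5 mg/kg i.v. and 2.5 mg/kg p.o., vehicle 20% HP-β-CD. n=3, values given as mean ± SD.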

For Cn1c(=O)n(CC(=O)N2CCC2)c2cc(-c3ccc(C(F)(F)F)s3)cnc21, the IC50 [1] was greater than 10 µM, the concentration at 0.5 h [2] was 22.7 ng/mL and the Vd [3] was 1.9 L/kg.
